ChEMBL document CHEMBL1127489, “Synthesis of novel N-phosphonoalkyl dipeptide inhibitors of human collagenase” (J Med Chem, 1994)

Molecular target: T1, Interstitial collagenase (Homo sapiens, UniProt P03956)
T1 sequence (P03956 whole entry): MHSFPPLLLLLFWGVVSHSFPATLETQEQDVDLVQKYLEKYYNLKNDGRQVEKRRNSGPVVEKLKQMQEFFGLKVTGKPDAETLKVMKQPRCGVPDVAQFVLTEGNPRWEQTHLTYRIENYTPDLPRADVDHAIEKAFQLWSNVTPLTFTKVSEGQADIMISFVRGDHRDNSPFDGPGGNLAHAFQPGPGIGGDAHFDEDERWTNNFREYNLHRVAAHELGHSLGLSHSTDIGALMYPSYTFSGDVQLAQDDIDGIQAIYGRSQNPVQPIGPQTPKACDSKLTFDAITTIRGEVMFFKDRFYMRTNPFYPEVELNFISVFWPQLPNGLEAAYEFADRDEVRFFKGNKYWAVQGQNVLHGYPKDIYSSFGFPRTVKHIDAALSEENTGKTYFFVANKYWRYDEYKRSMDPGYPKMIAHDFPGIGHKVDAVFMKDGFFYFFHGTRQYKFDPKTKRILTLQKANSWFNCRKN
Experiment: Inhibition of degradation of radiolabeled rat skin type I collagen by semipurified human lung fibroblast collagenase
Procedure, shortened: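 Collagenase from WI-38 human lung fibroblast culture supernatants, trypsin-activated and semipurified. Substrate was 3H- or 14C-acetylated rat skin type I collagen, 100 μg/tube, added at 4 °C. Enzyme amount set to degrade 70% of collagen. Compounds were dissolved in MeOH by sonication and serially diluted. Incubation ran 1000 min at 37 °C, then centrifugation at 4 °C. Supernatant soluble peptides were scintillation counted.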

SMILES	IC50 [µM]
CC[C@H](N[C@@H](CC(C)C)C(=O)N[C@@H](CCCCN)C(=O)NC)P(=O)(O)O	4.32
CC[C@H](N[C@@H](CC(C)C)C(=O)N[C@@H](CCCNC(=N)N)C(=O)NC)P(=O)(O)O	0.29
CNC(=O)[C@H](Cc1ccc(OC)cc1)NC(=O)[C@H](CC(C)C)N[C@H](C)P(=O)(O)O	0.26
CNC(=O)[C@H](Cc1ccc(OC)cc1)NC(=O)C(CC(C)C)NC(CC(C)C)P(=O)(O)O (stereo not given in full)	2.9
CC[C@H](N[C@@H](CC(C)C)C(=O)N[C@@H](Cn1cccn1)C(=O)NC)P(=O)(O)O	0.76
CC[C@H](N[C@H](CC(C)C)C(=O)N[C@@H](Cc1ccccc1)C(=O)NC)P(=O)(O)O	> 10
CC[C@H](N[C@H](CC(C)C)C(=O)N[C@@H](Cc1ccc(OC)cc1)C(=O)NC)P(=O)(O)O	15.6
CCC(NC(CC(C)C)C(=O)N[C@@H](Cc1ccc(OC)cc1)C(=O)NC)[PH](=O)O (stereo not given in full)	> 100
CNC(=O)[C@H](Cc1ccc(OC)cc1)NC(=O)[C@H](CC(C)C)N[C@@H](CCNC(=O)OCc1ccccc1)C(=O)O	0.35
CC[C@@H](N[C@@H](CC(C)C)C(=O)N[C@@H](Cc1ccccc1)C(=O)NC)P(=O)(O)O	0.24
CC[C@@H](N[C@H](CC(C)C)C(=O)N[C@@H](Cc1ccccc1)C(=O)NC)P(=O)(O)O	> 10
CCCC(NC(CC(C)C)C(=O)N[C@@H](Cc1ccc(OC)cc1)C(=O)NC)P(=O)(O)O (stereo not given in full)	15.7
CNC(=O)[C@H](Cc1ccc(OC)cc1)NC(=O)[C@H](CC(C)C)N[C@@H](C)P(=O)(O)O	0.52
CNC(=O)[C@H](Cc1ccccc1)NC(=O)[C@H](CC(C)C)N[C@H](CCc1ccccc1)P(=O)(O)O	1.82
CCCCC(NC(CC(C)C)C(=O)N[C@@H](Cc1ccc(OC)cc1)C(=O)NC)P(=O)(O)O (stereo not given in full)	41.2
CNC(=O)CP(=O)(O)C[C@@H](CC(C)C)C(=O)N[C@@H](Cc1ccc(OC)cc1)C(=O)NC	37
CC[C@@H](N[C@@H](CC(C)C)C(=O)N[C@@H](Cc1ccc(OC)cc1)C(=O)NC)P(=O)(O)O	0.3
CC[C@H](N[C@@H](CC(C)C)C(=O)N[C@@H](Cc1nc2ccccc2[nH]1)C(=O)NC)P(=O)(O)O	0.15
CNC(=O)[C@H](Cc1ccc(OC)cc1)NC(=O)C(CC(C)C)NC(C)P(C)(=O)O (stereo not given in full)	> 100
CNC(=O)[C@H](Cc1ccccc1)NC(=O)[C@H](CC(C)C)N[C@@H](CCc1ccccc1)P(=O)(O)O	0.4
CC[C@H](N[C@@H](CC(C)C)C(=O)N[C@@H](Cc1ccc(OC)cc1)C(=O)NC)P(=O)(O)O	0.47
CC[C@@H](N[C@@H](CC(C)C)C(=O)N[C@@H](CCCCN)C(=O)NC)P(=O)(O)O	0.74
CC[C@H](N[C@@H](CC(C)C)C(=O)N[C@@H](CC(=O)NCCN1CCCC1)C(=O)NC)P(=O)(O)O	1.36
CNC(=O)[C@H](Cc1ccc(OC)cc1)NC(=O)C(CC(C)C)NC(C(C)C)P(=O)(O)O (stereo not given in full)	2.9
CNC(=O)[C@H](Cc1ccc(OC)cc1)NC(=O)[C@H](CC(C)C)N[C@H](C)C(=O)O	> 10
CC[C@H](N[C@@H](CC(C)C)C(=O)N[C@@H](CCCN(C)C)C(=O)NC)P(=O)(O)O	0.49
CC[C@H](N[C@@H](CC(C)C)C(=O)N[C@@H](Cc1c[nH]c2ccccc12)C(=O)NC)P(=O)(O)O	0.05
CC[C@H](N[C@@H](CC(C)C)C(=O)N[C@@H](Cc1ccccc1)C(=O)NC)P(=O)(O)O	0.23
CNC(=O)[C@H](Cc1ccccc1)NC(=O)[C@H](CC(C)C)N[C@@H](CC(C)C)P(=O)(O)O	1.56
CC[C@@H](N[C@H](CC(C)C)C(=O)N[C@@H](Cc1ccc(OC)cc1)C(=O)NC)P(=O)(O)O	39.3
